Results collected from several papers.
Each line is one published result; the experiments were not run side by side.
Effect on: cell growth or viability

| Compound | cell line | method | time | IC50 [µM] |
| --- | --- | --- | --- | --- |
| CC(=O)O[C@H]1C(=O)[C@@]2(C)[C@H]([C@H](OC(=O)c3ccccc3)[C@]3(O)C[C@H](OC(=O)[C@H](O)[C@@H](NC(=O)c4ccccc4)c4ccccc4)C(C)=C1C3(C)C)[C@]1(OC(C)=O)CO[C@@H]1C[C@@H]2O | LLC-PK1 | MTT | 72 h | 1.31 |
| Nc1cccc2c1C(=O)N(C1CCC(=O)NC1=O)C2=O (centres unmarked) | SU-DHL-4 | CCK-8 | 7 days | > 20 |
| COc1cc(C=NNC(=O)c2cc(-c3ccccc3)n(-c3ccc(S(N)(=O)=O)cc3)n2)cc(OC)c1OC | HT-29 | fluorescence | 48 h | 26.3 |
| CC(=O)O[C@@H]1CC[C@@]2(C)[C@@H](CC[C@]3(C)[C@@H]2C(=O)C=C2[C@@H]4[C@@H](C)[C@H](C)CC[C@]4(C)CC[C@]23C)[C@@]1(C)C(=O)O | Caco-2 | MTT | 6 h | 1.61 |
| NS(=O)(=O)c1ccc(-n2nc(-c3nnc(CCl)o3)cc2-c2ccccc2)cc1 | HT-29 | fluorescence | 48 h | 29.5 |
| CN1CCC(NC2CCc3[nH]c4c(C(N)=O)ccc(-c5ccccc5Cl)c4c3C2)CC1 (centres unmarked) | SU-DHL-4 | – | 96 h | 0.0223 |
| NS(=O)(=O)c1ccc(-n2nc(C(=O)NN3C(=O)c4ccccc4C3=O)cc2-c2ccccc2)cc1 | HT-29 | fluorescence | 48 h | 48.3 |
| O=c1c2cc(Cl)ccc2nc(-c2ccccc2)n1N=Cc1ccc(Br)cc1O | LLC-PK1 | MTT | 72 h | 34.8 |
| COc1ccc(C=NNC(=O)c2cc(-c3ccccc3)n(-c3ccc(S(N)(=O)=O)cc3)n2)cc1OC | HT-29 | fluorescence | 48 h | 25.8 |
| COc1cccc2c1C(=O)c1c(O)c3c(c(O)c1C2=O)C[C@@](O)(C(=O)CO)C[C@@H]3O[C@H]1C[C@H](N)[C@H](O)[C@H](C)O1 | LLC-PK1 | – | 48 h | 2.34 |
| NS(=O)(=O)c1ccc(-n2nc(C(=O)NN=Cc3cccnc3)cc2-c2ccccc2)cc1 | HT-29 | fluorescence | 48 h | 32.3 |
| O=c1c2cc(Cl)ccc2nc(-c2ccccc2)n1N=Cc1ccc(F)cc1 | LLC-PK1 | MTT | 72 h | 86.7 |
| O=C(NO)c1ccc(N2CCN(Cc3c[nH]c4ccccc34)CC2)cc1 | LLC-PK1 | – | 48 h | 13.3 |
| Cc1nn(-c2ccc(S(=O)(=O)N3CCN(C)CC3)cc2)c2nn3nnnc3nc12 | HT-29 | MTT | – | 0.08 |
| O=c1c2cc(Cl)ccc2nc(-c2ccccc2)n1N=Cc1ccccc1 | LLC-PK1 | MTT | 72 h | 303 |
| Cc1ccc(S(=O)(=O)n2cc(CN3CCN(c4ccc(C(=O)NO)cc4)CC3)c3ccccc32)cc1 | LLC-PK1 | – | 48 h | 8.82 |
| O=c1c2cc(Cl)ccc2nc(-c2ccccc2)n1N=Cc1ccc([N+](=O)[O-])cc1 | LLC-PK1 | MTT | 72 h | 115 |
| NS(=O)(=O)c1ccc(-n2nc(C(=O)NN3C(=O)CCC3=O)cc2-c2ccccc2)cc1 | HT-29 | fluorescence | 48 h | 31.4 |
| C=CC(=O)N1CCC[C@@H](n2nc(-c3ccc(Oc4ccccc4)cc3)c3c(N)ncnc32)C1 | SU-DHL-4 | resazurin | 72 h | 0.454 |
| O=c1c2cc(Cl)ccc2nc(-c2ccccc2)n1N=Cc1ccccc1Cl | LLC-PK1 | MTT | 72 h | 351 |
